Series [1] concerns the target Serine/threonine-protein kinase pim-1 (Homo sapiens) (UniProt P11309). Briefly: Inhibition of PIM1 at 10 uM.
The target in series [2] is Mitogen-activated protein kinase 14 (Homo sapiens) (UniProt Q16539). Description: Inhibition of SAPK2a at 10 uM.
A further series relates to Hepatocyte. Description: Clearance in rat hepatocyte assessed per mg of protein at 2 uM. Type of series: ADME, cell-based, Liver. Conditions: hepatocytes.
Series [3] can be described thus: Cmax in Han-Wistar rat at 3 mg/kg, po. Type of series: ADME, organism-based. Conditions: in vivo. Also on record: dose 3 mg/kg, route oral. The method in brief: (§1)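 Male-or-unspecified Han–Wistar rats were given a single oral dose of 3 mg/kg. Plasma Cmax is reported in ng/mL and AUC in ng h/mL.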
Series [4] can be described thus: AUC in Han-Wistar rat at 3 mg/kg, po. Type of series: ADME, organism-based. Set-up: dose 3 mg/kg, route oral. To be noted: plasma. The essentials: as §1
A short description of series [5]: Clearance in Han-Wistar rat at 1 mg/kg, iv. Type of series: ADME, organism-based. Set-up: dose 1 mg/kg, route intravenous. To be noted: in vivo. The method in brief: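 Han–Wistar rats were dosed intravenously at 1 mg/kg. Clearance is reported in mL/min/kg.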
The nature of series [6]: Oral bioavailability in Han-Wistar rat at 3 mg/kg. The format is ADME, organism-based. Conditions: in vivo.
The subject of the next series is Rattus norvegicus. Briefly: Inhibition of anti-CD3-induced IL2 release in po dosed Lewis rat blood. Type of series: functional. The method in brief: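 Acute T-cell activation was induced by anti-CD3 antibody in male Lewis rats. Compound was given orally, and IL2 released into blood was measured. Percent inhibition of IL-2 was plotted against log dose (mg/kg) to derive ED50. Values are mean ± SEM, n = 8.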

Series [7] deals with T1, Testis-specific serine/threonine-protein kinase 1 (Homo sapiens) (UniProt Q9BXA7).
T1 sequence (whole entry): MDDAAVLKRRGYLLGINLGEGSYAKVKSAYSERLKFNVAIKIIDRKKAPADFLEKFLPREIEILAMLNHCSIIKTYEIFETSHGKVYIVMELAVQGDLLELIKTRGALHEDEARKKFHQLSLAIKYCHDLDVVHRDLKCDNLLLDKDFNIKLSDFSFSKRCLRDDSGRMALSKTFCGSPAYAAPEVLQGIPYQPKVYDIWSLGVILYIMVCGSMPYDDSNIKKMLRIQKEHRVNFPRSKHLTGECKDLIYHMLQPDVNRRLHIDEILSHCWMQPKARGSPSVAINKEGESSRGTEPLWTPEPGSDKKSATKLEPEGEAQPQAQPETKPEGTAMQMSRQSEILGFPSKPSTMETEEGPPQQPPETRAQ
Briefly: Inhibition of TSSK1 at 10 uM.

The target in series [8] is T2, Phosphatidylinositol 4,5-bisphosphate 3-kinase catalytic subunit delta isoform (Homo sapiens, UniProt O00329).
T2 sequence (O00329 whole entry): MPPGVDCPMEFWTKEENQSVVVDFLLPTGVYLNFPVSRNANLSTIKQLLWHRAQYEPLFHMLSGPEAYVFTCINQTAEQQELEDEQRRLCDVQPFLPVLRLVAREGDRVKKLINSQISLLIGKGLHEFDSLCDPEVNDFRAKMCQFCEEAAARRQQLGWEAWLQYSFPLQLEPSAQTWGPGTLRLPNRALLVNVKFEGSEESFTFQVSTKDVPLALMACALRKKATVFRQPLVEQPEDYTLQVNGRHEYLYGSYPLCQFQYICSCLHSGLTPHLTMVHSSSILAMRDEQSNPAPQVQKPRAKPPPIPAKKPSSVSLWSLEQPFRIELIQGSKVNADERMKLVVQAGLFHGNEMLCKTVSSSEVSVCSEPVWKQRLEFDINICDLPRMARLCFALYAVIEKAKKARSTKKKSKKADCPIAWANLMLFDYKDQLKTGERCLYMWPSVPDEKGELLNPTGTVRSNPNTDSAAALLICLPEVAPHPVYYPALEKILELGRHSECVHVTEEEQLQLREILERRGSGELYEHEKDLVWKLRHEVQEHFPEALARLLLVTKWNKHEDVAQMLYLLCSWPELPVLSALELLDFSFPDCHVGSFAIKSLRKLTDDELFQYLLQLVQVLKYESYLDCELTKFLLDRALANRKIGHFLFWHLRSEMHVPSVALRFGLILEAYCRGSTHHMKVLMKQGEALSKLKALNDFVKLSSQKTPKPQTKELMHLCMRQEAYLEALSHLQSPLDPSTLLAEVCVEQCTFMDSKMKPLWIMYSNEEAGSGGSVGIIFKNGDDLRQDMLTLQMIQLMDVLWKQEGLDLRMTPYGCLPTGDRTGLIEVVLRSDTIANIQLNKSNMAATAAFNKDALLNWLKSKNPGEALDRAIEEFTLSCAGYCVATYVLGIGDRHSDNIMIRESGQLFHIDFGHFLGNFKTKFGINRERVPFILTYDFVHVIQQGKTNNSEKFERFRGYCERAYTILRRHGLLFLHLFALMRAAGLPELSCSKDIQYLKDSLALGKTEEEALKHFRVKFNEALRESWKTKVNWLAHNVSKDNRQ
Description: Inhibition of PI3K delta.

For series [9], the target named is Phosphatidylinositol 4,5-bisphosphate 3-kinase catalytic subunit gamma isoform (Homo sapiens, UniProt P48736). Description: Inhibition of PI3K gamma.
The target in series [10] is Phosphatidylinositol 4,5-bisphosphate 3-kinase catalytic subunit alpha isoform (Homo sapiens, UniProt P42336). Briefly: Inhibition of PI3K alpha.
Series [11] concerns the target Phosphatidylinositol 4,5-bisphosphate 3-kinase catalytic subunit beta isoform (Homo sapiens, UniProt P42338). Description: Inhibition of PI3K beta.
Series [12] can be described thus: Inhibition of CaMK2 at 10 uM.
Series [13] can be described thus: Inhibition of CK1 at 10 uM.
Series [14] addresses T3, Serine/threonine-protein kinase mTOR (Homo sapiens, UniProt P42345). Description: Inhibition of mTOR at 10 uM.
For another series, the system named is Neutrophil. Description: Inhibition of fMLP-stimulated superoxide production in TNF alpha-primed human neutrophils by spectrophotometry. Type of series: functional, cell-based. The essentials: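 Human neutrophils were primed with TNFα and stimulated with fMLP, and cellular superoxide production was monitored. Inhibition values are quoted in nM.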
A short description of series [15]: Clearance in rat microsomes assessed per mg of protein at 0.5 uM. Type of series: ADME, Liver, Microsome. Conditions: liver microsomes. In general terms: Liver microsomes are vesicles of endoplasmic reticulum, rich in cytochrome P450 enzymes.
Series [16] can be described thus: Clearance in human microsomes assessed per mg of protein at 0.5 uM. Type of series: ADME, Microsome.
Series [17] deals with T3, Serine/threonine-protein kinase mTOR. Description: Inhibition of mTOR.

The source made the active and inactive calls. No cut-off for these calls is given here.

Serine/threonine-protein kinase pim-1 (Homo sapiens), sequence (P11309 whole entry, looked up): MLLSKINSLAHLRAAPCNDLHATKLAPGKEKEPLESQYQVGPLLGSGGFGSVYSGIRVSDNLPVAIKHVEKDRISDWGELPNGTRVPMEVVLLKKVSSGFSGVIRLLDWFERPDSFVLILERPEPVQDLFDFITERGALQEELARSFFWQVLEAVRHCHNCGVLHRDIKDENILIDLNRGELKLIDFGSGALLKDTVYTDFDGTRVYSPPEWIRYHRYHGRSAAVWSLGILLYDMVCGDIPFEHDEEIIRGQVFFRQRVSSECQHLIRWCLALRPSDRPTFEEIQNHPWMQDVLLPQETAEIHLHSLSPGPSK
Mitogen-activated protein kinase 14 (Homo sapiens), sequence (Q16539 whole entry): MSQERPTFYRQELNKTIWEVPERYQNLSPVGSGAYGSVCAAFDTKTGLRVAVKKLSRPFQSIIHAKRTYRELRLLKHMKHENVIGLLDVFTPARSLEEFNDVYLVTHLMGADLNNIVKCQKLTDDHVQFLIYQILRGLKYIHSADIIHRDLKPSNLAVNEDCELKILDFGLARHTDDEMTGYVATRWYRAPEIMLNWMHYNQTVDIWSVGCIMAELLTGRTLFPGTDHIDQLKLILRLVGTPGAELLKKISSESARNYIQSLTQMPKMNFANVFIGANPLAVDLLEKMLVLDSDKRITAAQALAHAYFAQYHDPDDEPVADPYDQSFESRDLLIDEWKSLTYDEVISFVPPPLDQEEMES
Phosphatidylinositol 4,5-bisphosphate 3-kinase catalytic subunit beta isoform, sequence (P42338 whole entry, canonical isoform): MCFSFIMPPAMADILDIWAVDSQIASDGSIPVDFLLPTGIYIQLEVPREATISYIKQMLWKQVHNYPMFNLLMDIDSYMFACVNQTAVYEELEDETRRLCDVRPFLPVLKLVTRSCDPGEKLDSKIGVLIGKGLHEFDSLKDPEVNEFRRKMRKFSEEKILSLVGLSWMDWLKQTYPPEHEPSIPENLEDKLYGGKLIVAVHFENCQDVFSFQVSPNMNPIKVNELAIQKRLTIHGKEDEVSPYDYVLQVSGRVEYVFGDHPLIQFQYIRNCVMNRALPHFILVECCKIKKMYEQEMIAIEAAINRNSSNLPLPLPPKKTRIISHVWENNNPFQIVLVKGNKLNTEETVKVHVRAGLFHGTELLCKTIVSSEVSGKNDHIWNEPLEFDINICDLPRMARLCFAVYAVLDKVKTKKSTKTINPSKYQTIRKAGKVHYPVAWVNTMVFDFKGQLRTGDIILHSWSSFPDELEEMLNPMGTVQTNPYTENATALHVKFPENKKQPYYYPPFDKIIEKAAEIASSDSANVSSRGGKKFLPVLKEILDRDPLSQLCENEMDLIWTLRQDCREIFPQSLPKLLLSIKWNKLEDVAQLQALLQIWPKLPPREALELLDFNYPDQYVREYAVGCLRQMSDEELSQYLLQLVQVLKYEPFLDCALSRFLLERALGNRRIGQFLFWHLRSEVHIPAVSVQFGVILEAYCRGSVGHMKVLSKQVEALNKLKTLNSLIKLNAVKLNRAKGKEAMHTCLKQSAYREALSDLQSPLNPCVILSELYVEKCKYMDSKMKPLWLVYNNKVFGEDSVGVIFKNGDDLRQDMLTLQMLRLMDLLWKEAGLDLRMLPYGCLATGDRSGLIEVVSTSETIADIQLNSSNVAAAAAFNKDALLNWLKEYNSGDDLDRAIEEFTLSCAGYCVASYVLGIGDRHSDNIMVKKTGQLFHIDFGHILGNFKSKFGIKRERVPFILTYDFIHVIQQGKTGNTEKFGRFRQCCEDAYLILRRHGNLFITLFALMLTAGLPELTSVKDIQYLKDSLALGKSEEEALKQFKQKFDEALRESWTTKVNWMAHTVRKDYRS
Phosphatidylinositol 4,5-bisphosphate 3-kinase catalytic subunit alpha isoform, sequence (P42336 whole entry, canonical isoform): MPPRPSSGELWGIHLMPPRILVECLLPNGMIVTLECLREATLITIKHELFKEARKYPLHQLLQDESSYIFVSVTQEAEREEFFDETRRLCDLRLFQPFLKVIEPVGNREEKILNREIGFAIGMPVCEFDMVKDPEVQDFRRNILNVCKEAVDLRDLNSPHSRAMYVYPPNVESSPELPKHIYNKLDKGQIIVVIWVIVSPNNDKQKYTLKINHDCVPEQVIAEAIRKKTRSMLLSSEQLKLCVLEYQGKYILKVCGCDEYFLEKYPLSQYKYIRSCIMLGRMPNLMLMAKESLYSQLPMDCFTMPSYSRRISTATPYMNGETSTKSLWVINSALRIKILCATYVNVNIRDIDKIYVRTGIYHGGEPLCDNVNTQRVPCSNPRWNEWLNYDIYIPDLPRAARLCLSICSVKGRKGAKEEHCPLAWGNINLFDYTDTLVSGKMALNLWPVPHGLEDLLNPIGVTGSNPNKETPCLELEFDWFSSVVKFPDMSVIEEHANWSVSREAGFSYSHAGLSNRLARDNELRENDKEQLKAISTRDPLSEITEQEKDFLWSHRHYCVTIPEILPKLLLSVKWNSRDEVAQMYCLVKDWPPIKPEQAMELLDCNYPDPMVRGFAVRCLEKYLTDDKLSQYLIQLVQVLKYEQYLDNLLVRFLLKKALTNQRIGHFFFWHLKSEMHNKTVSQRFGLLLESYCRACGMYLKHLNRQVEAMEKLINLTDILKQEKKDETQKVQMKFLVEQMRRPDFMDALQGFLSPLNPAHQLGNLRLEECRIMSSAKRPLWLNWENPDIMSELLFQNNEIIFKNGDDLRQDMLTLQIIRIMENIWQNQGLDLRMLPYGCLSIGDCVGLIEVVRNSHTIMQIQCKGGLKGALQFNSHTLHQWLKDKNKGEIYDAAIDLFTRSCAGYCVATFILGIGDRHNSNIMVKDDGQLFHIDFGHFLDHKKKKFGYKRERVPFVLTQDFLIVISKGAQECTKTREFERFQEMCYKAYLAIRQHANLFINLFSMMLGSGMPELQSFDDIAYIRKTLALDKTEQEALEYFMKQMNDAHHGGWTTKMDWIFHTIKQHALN
Phosphatidylinositol 4,5-bisphosphate 3-kinase catalytic subunit gamma isoform, sequence (P48736 whole entry, canonical isoform): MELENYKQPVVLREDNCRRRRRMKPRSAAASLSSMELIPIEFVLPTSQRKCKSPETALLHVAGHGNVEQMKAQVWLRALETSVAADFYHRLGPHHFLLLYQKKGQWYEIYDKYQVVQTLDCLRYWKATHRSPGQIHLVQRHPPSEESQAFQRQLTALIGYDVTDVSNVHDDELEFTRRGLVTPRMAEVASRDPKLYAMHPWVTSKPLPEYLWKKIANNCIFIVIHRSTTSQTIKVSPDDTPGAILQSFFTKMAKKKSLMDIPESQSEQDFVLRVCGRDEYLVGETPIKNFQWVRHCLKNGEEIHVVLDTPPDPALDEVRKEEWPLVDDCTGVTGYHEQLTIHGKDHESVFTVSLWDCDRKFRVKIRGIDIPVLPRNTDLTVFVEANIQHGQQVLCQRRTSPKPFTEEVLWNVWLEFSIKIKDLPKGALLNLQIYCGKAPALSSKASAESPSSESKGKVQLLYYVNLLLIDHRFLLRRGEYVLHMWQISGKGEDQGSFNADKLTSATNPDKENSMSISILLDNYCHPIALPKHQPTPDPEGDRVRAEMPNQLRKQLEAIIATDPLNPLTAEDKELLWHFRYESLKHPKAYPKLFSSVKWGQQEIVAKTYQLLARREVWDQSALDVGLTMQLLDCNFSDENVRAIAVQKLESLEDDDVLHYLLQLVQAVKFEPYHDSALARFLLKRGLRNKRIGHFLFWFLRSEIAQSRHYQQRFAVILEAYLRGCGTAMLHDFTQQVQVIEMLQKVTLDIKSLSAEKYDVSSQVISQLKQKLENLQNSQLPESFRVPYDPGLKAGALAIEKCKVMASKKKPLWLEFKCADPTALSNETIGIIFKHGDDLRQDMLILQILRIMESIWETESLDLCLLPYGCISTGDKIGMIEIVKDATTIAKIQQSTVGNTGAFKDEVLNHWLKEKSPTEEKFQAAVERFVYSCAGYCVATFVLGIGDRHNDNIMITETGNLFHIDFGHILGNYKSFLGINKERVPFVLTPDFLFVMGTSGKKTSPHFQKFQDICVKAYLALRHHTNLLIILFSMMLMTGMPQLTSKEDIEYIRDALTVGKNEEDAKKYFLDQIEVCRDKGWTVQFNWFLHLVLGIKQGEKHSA

For orientation: inhibition means the share of the control response that was lost under treatment. In general, Cmax refers to the highest concentration seen after dosing. The AUC is the area under the concentration-time curve, a measure of exposure. A high value points to more exposure. By bioavailability is commonly meant dose-corrected exposure relative to a reference, in per cent. A high value points to much systemic uptake. What is called ED50 is the dose at which the effect has come halfway, by size or by number of responders. Regarding `Cn1cc(-c2ccc3c(c2)N(c2nc4c(s2)C(=O)NC(C)(C)C4)CCO3)cn1`, the inhibition in series [1] and in [2] was over 50% each time. Also, the clearance in the series on Hepatocyte was 0 µL/min/mg; in series [5] it was 7 mL/min/kg. Moreover, in [3], the concentration peaked (Cmax) at 1220 ng/mL. Besides, in series [4], the AUC stood at 6160 ng·h/mL. Moreover, the bioavailability in series [6] is 97%. This compound also gave an ED50 in the series on Rattus norvegicus of 25 mg/kg.
Compound `Cc1ccc(-c2ccc3c(c2)N(c2nc4c(s2)C(=O)NC(C)(C)C4)CCO3)nn1` showed a Cmax in [3] of 185 ng/mL. In series [4], this compound yielded an AUC of 2470 ng·h/mL. In series [6], the bioavailability worked out at 66%.
Broadly, the IC50 is the point on the concentration scale where inhibition reaches its midpoint. High values mean lower potency, low ones higher potency. One may read the microsomal CLint as the rate of metabolic loss divided by the concentration. For `Cc1ccc(-c2ccc3c(c2)N(c2nc4c(s2)C(=O)NC(C)(C)C4)CCO3)cn1`, the inhibition in series [7], in [1], in series [12] and in series [13] was over 80% in each case. In addition, the IC50 in series [8] was 21 nM; in [9], 28 nM; in [10], 116 nM; in series [11] it was 452 nM; in the series on Neutrophil, 57 nM; in [17] it was over 15000 nM. Moreover, the result in series [14] was inactive. For the same compound, the microsomal CLint at 0.5 µM is 17 µL/min/mg in [15] and 25 µL/min/mg in series [16]. This compound yielded a CL in the series on Hepatocyte of 7 µL/min/mg. The same compound registered a Cmax in series [3] of 649 ng/mL. Besides, the AUC in series [4] stood at 2880 ng·h/mL. In the series with Rattus norvegicus, this compound showed an ED50 of 15 mg/kg.

These data come from ChEMBL document CHEMBL1155924, “Achieving multi-isoform PI3K inhibition in a series of substituted 3,4-dihydro-2H-benzo[1,4]oxazines” (Bioorg Med Chem Lett, 2008).
